According to ChEMBL document CHEMBL1138485, “Discovery of inducible nitric oxide synthase (iNOS) inhibitor development candidate KD7332, part 1: Identification of a novel, potent, and selective series of quinolinone iNOS dimerization inhibitors that are orally active in rodent pain models” (J Med Chem, 2009):

Molecular target: T1, Nitric oxide synthase 3 (Homo sapiens) (UniProt P29474)
T1 sequence (whole entry): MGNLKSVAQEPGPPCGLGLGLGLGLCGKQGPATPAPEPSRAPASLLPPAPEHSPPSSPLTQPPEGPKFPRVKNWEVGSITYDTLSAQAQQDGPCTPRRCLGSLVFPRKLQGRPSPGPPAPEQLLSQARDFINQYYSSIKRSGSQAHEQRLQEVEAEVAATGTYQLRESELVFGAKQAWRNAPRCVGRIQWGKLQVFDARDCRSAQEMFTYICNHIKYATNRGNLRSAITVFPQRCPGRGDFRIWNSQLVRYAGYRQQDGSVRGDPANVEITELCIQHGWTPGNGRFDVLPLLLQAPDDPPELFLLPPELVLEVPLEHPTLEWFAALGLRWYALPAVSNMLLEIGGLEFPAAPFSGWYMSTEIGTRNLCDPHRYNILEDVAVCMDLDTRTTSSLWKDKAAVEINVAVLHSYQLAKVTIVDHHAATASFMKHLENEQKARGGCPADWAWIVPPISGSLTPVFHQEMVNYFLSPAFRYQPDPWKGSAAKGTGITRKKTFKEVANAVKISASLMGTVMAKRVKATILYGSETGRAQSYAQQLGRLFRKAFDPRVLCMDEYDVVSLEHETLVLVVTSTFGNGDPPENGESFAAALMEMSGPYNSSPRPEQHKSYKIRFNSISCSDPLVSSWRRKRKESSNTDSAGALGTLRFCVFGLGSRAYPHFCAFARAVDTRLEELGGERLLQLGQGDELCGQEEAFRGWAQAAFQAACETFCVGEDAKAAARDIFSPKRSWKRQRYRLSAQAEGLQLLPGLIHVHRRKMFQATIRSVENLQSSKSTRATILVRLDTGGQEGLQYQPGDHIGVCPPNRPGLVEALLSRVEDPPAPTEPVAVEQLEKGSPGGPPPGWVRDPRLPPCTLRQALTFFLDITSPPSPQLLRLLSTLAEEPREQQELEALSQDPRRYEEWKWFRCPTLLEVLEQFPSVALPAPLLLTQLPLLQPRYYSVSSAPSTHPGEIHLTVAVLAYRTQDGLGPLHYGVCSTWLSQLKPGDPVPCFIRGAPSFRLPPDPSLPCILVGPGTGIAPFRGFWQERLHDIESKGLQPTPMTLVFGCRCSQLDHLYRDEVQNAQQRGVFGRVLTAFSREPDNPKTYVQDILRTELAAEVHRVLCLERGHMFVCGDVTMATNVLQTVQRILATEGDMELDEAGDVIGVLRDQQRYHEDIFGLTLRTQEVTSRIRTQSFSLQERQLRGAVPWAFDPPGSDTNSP
Test: Inhibition of human eNOS expressed in HEK293 cells assessed as NO production at 100 uM by transient transfection assay relative to BBS-4
Format: cell-based
Summary of the method: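 HEK293 cells transiently transfected with human eNOS (15 µg plasmid) or nNOS (10 µg plasmid), Fugene 6 at 3:1 µL:µg, 4 h at 37 °C, 10% CO2. Plated at 5 × 10⁵ cells/mL with compound; SEITU 100 µM final as positive control. After 24 h, activated with A23187 (83 nM final, eNOS) or ionomycin (30 µM final, nNOS). After 18 h more, NO read by DAN fluorescence. Inhibition is relative to the maximal inhibition by the control dimerization inhibitor. 3 runs, 10-point curves, n = 3/point.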

`CC(C)C(=O)N(Cc1cc(=O)[nH]c2c(F)cccc12)c1cccc(Cl)c1` showed an inhibition of less than 50%.
